Test results: ChEMBL document CHEMBL4261639, “Cell-Active Small Molecule Inhibitors of the DNA-Damage Repair Enzyme Poly(ADP-ribose) Glycohydrolase (PARG): Discovery and Optimization of Orally Bioavailable Quinazolinedione Sulfonamides” (J Med Chem, 2018)
≈ marks a conversion by molar mass, not a printed value.

Key:
[1] = molecular target: T1, Poly(ADP-ribose) glycohydrolase (Homo sapiens, UniProt Q86W56); assay: Inhibition of human full length PARG using Bt-NAD ribosylated PARP1 substrate after 10 mins by TR-FRET assay
HeLa = assay: Cytotoxicity against human HeLa cells after 72 hrs by Hoechst 33342 staining based assay; type: cell-based
[2] = Partition coefficient, log D of compound at pH 7.4; type: physicochemical; settings: octanol/water
[3] = Solubility of the compound by turbidimetric method; type: physicochemical
[4] = molecular target: T1, Poly(ADP-ribose) glycohydrolase; assay: Inhibition of PARG in human HeLa cells assessed as induction of MMS-induced PAR chains preincubated for 1 hr followed by MMS addition and measured after 1 hr by Alexofluor 488-conjugated secondary antibody and Hoechst 33342 staining based assay; type: cell-based
Summary of the method: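 Acute (1 h) cell-based proof-of-mechanism assay measuring persistence of PAR chains, i.e. blockade of PARG-mediated PAR degradation, across a dose range. EC50 values are means of at least 4 independent measurements, with standard deviations.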

Cytochrome P450 3A4 = Cytochrome P450 3A4 (Homo sapiens, UniProt P08684); assay: Inhibition of CYP3A4 (unknown origin); type: ADME
Cytochrome P450 2C9 = Cytochrome P450 2C9 (Homo sapiens, UniProt P11712); assay: Inhibition of CYP2C9 (unknown origin); type: ADME
[5] = Clearance in mouse liver microsomes
[6] = Half life in CD1 mouse at 1 mg/kg, iv administered as single dose by LC-MS/MS analysis; type: ADME, organism-based; settings: in vivo
Summary of the method: (§1)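 Male CD-1 mice (n = 2) received a single intravenous dose at a nominal 1 mg/kg.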

[7] = Volume of distribution in CD1 mouse at 1 mg/kg, iv administered as single dose by LC-MS/MS analysis; type: ADME, organism-based; settings: in vivo; summary of the method: as §1
[8] = Solubility of the compound; type: physicochemical
CYP1A = molecular target: T2, CYP1A (Homo sapiens, UniProt P04798+P05177); assay: Inhibition of CYP1A (unknown origin); type: ADME, protein assay
T2 sequence (P04798 whole entry): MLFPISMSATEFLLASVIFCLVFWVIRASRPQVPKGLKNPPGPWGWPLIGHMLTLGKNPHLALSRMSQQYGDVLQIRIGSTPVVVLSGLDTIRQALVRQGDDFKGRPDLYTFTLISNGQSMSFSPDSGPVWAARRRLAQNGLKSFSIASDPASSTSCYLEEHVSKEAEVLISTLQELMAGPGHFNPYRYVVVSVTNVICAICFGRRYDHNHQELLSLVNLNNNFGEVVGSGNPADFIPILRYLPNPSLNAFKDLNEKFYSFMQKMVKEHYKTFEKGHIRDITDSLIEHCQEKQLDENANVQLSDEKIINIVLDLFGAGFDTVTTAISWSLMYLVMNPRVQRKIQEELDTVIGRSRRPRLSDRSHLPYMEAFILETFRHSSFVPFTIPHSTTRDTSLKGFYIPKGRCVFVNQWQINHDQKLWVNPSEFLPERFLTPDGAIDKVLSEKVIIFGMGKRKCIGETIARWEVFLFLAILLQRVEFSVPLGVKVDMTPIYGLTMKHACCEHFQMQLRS
T2 sequence (P05177 whole entry): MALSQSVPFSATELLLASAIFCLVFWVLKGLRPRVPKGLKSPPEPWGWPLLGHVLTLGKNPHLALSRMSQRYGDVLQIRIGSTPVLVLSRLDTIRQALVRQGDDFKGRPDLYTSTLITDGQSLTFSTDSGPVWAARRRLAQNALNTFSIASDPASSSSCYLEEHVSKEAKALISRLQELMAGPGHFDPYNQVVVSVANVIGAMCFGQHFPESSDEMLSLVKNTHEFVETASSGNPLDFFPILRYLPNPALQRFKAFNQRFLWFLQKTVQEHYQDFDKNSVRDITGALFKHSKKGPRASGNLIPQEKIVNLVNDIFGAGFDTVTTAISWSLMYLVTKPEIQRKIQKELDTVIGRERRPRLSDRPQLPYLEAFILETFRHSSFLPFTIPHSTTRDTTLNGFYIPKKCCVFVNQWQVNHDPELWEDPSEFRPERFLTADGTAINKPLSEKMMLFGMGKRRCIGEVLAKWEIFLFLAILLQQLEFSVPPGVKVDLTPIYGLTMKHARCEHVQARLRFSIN

[9] = Clearance in human liver microsomes
[10] = AUC in CD1 mouse at 1 mg/kg, iv administered as single dose by LC-MS/MS analysis; type: ADME, organism-based; settings: in vivo; summary of the method: as §1
[11] = Clearance in CD1 mouse at 1 mg/kg, iv administered as single dose by LC-MS/MS analysis; type: ADME, organism-based; settings: in vivo; summary of the method: as §1
[12] = Apparent permeability across apical to basolateral side in human Caco2 cells; type: ADME, cell-based; settings: Caco-2
[13] = Clearance in mouse hepatocytes assessed per million cells
[14] = Efflux ratio of apparent permeability in human Caco2 cells; settings: Caco-2
[15] = Oral bioavailability in CD1 mouse at 5 mg/kg administered as single dose by LC-MS/MS analysis; type: ADME, organism-based; settings: in vivo
Summary of the method: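 Male CD-1 mice (n = 2) were dosed orally at a nominal 5 mg/kg, with a separate intravenous group (n = 2) at a nominal 1 mg/kg for comparison.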

[16] = tested on: PARG (human, full length); assay: Selectivity ratio of cytotoxicity for human HeLa cells to EC50 for human full length PARG; type: toxicity, cell-based
Cytochrome P450 2D6 = Cytochrome P450 2D6 (Homo sapiens, UniProt P10635); assay: Inhibition of CYP2D6 (unknown origin); type: ADME
Cytochrome P450 2C19 = Cytochrome P450 2C19 (Homo sapiens, UniProt P33261); assay: Inhibition of CYP2C19 (unknown origin); type: ADME
[17] = molecular target: T3, ADP-ribosylhydrolase ARH3 (Homo sapiens, UniProt Q9NX46); assay: Inhibition of human full length C-terminus His-tagged ARH3 expressed in Escherichia coli using Bt-NAD ribosylated PARP1 substrate after 30 mins by TR-FRET assay
T3 sequence (Q9NX46 whole entry): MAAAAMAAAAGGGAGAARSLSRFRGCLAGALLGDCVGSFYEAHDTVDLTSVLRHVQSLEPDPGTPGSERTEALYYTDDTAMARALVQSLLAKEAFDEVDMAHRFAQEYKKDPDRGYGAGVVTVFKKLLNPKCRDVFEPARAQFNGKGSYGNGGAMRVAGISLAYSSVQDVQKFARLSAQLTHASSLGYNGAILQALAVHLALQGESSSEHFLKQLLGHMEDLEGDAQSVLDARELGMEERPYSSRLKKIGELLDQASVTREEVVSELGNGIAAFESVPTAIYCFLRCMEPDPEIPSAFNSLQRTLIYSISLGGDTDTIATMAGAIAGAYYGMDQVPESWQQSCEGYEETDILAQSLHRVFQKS

[18] = molecular target: Poly [ADP-ribose] polymerase 1 (Homo sapiens, UniProt P09874); assay: Inhibition of human PARP1 expressed in Escherichia coli using activated DNA as substrate after 60 mins by peroxy glow reagent A/B based assay
Sequence of Poly [ADP-ribose] polymerase 1 (P09874 whole entry): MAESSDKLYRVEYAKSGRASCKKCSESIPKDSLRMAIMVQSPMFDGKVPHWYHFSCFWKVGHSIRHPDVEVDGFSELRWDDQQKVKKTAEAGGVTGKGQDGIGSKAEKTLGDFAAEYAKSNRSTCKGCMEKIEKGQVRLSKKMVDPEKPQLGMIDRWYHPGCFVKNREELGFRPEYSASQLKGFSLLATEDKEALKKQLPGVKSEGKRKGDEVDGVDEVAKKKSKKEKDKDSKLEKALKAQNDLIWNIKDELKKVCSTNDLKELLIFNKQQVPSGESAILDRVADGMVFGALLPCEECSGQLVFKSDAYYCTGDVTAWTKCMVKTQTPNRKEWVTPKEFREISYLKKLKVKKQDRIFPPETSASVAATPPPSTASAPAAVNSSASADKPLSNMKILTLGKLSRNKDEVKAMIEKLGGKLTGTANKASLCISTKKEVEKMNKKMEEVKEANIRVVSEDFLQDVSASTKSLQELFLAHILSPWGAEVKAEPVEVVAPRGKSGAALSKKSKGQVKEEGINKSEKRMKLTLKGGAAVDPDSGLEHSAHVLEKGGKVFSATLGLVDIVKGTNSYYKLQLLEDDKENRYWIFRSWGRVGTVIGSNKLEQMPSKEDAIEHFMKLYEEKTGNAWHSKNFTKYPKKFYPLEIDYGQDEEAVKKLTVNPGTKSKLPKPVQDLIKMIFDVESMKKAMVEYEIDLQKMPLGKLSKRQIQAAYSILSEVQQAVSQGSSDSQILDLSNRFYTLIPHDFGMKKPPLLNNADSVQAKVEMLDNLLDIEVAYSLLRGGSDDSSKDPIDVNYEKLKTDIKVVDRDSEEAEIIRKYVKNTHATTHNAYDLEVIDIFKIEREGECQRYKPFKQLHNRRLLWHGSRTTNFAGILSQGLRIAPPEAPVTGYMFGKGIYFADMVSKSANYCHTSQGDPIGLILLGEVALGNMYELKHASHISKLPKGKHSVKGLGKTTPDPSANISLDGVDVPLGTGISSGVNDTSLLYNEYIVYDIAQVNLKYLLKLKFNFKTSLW

T1 sequence (Q86W56 whole entry): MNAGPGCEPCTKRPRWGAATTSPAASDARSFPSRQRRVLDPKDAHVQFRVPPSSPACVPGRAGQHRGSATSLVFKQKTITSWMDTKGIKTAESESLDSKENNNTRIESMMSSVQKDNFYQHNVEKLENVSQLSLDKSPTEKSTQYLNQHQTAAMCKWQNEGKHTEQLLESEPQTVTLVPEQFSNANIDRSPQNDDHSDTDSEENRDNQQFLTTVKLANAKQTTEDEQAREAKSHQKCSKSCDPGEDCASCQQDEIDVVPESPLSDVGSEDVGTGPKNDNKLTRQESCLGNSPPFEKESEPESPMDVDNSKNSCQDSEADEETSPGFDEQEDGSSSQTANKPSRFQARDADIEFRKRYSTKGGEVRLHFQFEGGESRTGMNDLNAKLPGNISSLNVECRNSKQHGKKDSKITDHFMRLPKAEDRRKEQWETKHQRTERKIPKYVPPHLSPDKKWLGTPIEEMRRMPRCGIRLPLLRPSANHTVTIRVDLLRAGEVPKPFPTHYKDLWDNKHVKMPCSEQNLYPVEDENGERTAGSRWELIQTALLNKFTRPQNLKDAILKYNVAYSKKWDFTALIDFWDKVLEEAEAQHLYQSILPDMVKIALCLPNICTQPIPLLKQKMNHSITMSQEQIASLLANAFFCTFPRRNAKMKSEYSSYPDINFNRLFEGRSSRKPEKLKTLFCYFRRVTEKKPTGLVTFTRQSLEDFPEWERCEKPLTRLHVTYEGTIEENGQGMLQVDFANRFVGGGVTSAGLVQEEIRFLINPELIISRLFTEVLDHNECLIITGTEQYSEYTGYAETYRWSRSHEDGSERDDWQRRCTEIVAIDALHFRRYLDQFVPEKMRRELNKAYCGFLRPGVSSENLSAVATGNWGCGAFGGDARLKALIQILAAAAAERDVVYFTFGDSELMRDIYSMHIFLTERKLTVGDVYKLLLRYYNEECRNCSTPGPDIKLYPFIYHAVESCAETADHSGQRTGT
Sequence of Cytochrome P450 2D6 (P10635 whole entry): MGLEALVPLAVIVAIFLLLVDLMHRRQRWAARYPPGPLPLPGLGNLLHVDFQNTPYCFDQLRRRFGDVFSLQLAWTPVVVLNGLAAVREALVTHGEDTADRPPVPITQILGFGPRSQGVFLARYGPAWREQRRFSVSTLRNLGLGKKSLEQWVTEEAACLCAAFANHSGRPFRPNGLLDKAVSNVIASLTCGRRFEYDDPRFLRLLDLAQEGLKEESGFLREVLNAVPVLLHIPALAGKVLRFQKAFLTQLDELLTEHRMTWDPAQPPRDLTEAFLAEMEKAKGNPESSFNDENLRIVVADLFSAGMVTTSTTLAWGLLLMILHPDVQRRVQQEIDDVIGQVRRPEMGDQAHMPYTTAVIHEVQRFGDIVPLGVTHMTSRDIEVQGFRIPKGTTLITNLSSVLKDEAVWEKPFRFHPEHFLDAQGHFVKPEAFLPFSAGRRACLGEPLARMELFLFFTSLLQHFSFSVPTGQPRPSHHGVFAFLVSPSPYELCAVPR
Sequence of Cytochrome P450 2C9 (P11712 whole entry): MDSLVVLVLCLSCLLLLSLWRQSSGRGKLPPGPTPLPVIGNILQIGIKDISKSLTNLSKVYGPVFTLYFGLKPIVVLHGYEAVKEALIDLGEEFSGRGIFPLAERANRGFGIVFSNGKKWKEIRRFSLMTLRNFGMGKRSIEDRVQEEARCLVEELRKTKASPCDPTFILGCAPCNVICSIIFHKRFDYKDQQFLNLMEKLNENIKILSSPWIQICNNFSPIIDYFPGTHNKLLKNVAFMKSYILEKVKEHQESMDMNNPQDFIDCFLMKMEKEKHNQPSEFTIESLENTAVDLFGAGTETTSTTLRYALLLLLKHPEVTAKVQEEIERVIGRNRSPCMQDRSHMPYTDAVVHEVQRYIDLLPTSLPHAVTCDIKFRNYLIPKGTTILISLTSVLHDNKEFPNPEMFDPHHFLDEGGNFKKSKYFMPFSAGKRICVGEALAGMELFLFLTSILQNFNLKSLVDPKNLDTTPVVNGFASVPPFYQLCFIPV
Sequence of Cytochrome P450 2C19 (P33261 whole entry): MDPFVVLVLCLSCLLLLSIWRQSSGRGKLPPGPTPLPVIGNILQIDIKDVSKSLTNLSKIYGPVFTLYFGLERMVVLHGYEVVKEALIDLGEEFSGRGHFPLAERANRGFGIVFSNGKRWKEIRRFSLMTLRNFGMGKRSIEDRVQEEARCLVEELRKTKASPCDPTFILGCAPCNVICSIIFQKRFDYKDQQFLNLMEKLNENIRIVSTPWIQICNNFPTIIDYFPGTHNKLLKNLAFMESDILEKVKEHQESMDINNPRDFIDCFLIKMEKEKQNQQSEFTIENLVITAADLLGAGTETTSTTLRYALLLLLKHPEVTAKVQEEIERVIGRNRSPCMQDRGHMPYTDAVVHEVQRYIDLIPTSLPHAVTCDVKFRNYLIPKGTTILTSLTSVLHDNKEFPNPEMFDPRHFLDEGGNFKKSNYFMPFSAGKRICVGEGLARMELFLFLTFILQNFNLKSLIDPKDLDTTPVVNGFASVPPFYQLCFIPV
Sequence of Cytochrome P450 3A4 (P08684 whole entry): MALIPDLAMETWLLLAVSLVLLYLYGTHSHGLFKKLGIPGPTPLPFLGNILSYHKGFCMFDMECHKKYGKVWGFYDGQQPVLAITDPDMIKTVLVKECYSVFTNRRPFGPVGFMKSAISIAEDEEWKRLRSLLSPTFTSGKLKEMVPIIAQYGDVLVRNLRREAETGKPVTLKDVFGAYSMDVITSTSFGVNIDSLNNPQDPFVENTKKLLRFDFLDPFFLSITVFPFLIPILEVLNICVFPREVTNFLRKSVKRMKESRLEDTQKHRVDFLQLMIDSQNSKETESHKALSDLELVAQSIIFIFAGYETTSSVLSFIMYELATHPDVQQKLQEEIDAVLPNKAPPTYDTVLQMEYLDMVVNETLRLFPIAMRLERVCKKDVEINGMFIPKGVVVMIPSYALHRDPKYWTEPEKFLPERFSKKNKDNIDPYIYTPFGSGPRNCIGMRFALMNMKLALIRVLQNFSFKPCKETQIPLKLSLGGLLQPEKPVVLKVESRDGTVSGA

SMILES	EC50 [1]	EC50 [4]	microsomal CLint [5]	microsomal CLint [9]	also measured
Cn1c(=O)c2cc(S(=O)(=O)NC3(C)CC3)ccc2n(C)c1=O	3900 nM	1800 nM			Activity (HeLa): > 30 µM; logD [2]: 1.73; solubility kinetic [3]: > 100 µM
Cc1cc(Cn2c(=O)c3cc(S(=O)(=O)NC4(C)CC4)ccc3n(CC3COC3)c2=O)on1	340 nM	280 nM	22 µL/min/mg	19 µL/min/mg	IC50 (Cytochrome P450 3A4): > 25 µM; IC50 (Cytochrome P450 2C9): > 25 µM; half-life [6]: 12 min; Vd [7]: 2.5 L/kg; solubility [8]: > 100 µM; IC50 (CYP1A): > 25 µM; AUC [10]: 90 ng·h/mL; clearance [11]: 167 mL/min/kg; Papp A→B [12]: 1.9 ×10⁻⁶ cm/s; hepatocyte CLint [13]: 25 µL/min/1e6 cells; efflux ratio [14]: 21; bioavailability [15]: 25%; selectivity ratio [16]: > 100; IC50 (Cytochrome P450 2D6): > 25 µM; IC50 (Cytochrome P450 2C19): > 25 µM
Cc1cc(Cn2c(=O)n(Cc3cnn(C)c3)c(=O)c3cc(S(=O)(=O)NC4(C)CC4)ccc32)n(C)n1	23 nM	88 nM		34 µL/min/mg	EC50 [17]: > 100 µM; EC50 [18]: > 150 µM; selectivity ratio [16]: > 100
Cn1c(=O)c2cc(S(=O)(=O)NC3(C)CC3)ccc2n(CC2CC2)c1=O	440 nM	620 nM			EC50 [17]: > 100 µM; EC50 [18]: > 150 µM; selectivity ratio [16]: > 100
CC(C)(C)NS(=O)(=O)c1ccc2c(c1)C(=O)c1ccccc1C2=O	81000 nM	30000 nM			Activity (HeLa): 16 µM; solubility kinetic [3]: 20 µM (≈ 6.87 µg/mL)
Cc1ncc(Cn2c(=O)c3cc(S(=O)(=O)NC4(C)CC4)ccc3n(CC3CC3)c2=O)s1	19 nM	28 nM		160 µL/min/mg	EC50 [17]: > 100 µM; EC50 [18]: > 150 µM
Cc1cc(Cn2c(=O)n(Cc3nnc(C)s3)c(=O)c3cc(S(=O)(=O)NC4(C)CC4)ccc32)n(C)n1	64 nM	270 nM	35 µL/min/mg	15 µL/min/mg	
Cn1cc(Cn2c(=O)c3cc(S(=O)(=O)NC4(C)CC4)ccc3n(CC3COC3)c2=O)cn1	69 nM	250 nM	16 µL/min/mg	9.2 µL/min/mg	IC50 (Cytochrome P450 3A4): > 10 µM; IC50 (Cytochrome P450 2C9): > 10 µM; half-life [6]: 22 min; Vd [7]: 1.4 L/kg; solubility [8]: > 100 µM; IC50 (CYP1A): > 10 µM; AUC [10]: 250 ng·h/mL; clearance [11]: 66.7 mL/min/kg; Papp A→B [12]: 1 ×10⁻⁶ cm/s; hepatocyte CLint [13]: 24 µL/min/1e6 cells; efflux ratio [14]: 34; bioavailability [15]: 41%; selectivity ratio [16]: > 100; IC50 (Cytochrome P450 2D6): > 10 µM; IC50 (Cytochrome P450 2C19): > 10 µM
Cc1cc(Cn2c(=O)n(Cc3cnc(C)s3)c(=O)c3cc(S(=O)(=O)NC4(C)CC4)ccc32)n(C)n1	26 nM	37 nM		79 µL/min/mg	selectivity ratio [16]: > 100
C#CCn1c(=O)n(CC#N)c(=O)c2cc(S(=O)(=O)NC3(C)CC3)ccc21	250 nM	270 nM	63 µL/min/mg	10 µL/min/mg	
C#CCn1c(=O)n(Cc2cnc(C)s2)c(=O)c2cc(S(=O)(=O)NC3(C)CC3)ccc21	45 nM	82 nM		100 µL/min/mg	
C#CCn1c(=O)n(Cc2cnn(C)c2)c(=O)c2cc(S(=O)(=O)NC3(C)CC3)ccc21	52 nM	130 nM		42 µL/min/mg	
Cc1nc(C)c(Cn2c(=O)n(Cc3cnn(C)c3)c(=O)c3cc(S(=O)(=O)NC4(C)CC4)ccc32)s1	6 nM	20 nM		97 µL/min/mg	
Cn1cc(Cn2c(=O)c3cc(S(=O)(=O)NC4(C)CC4)ccc3n(CC3CC3)c2=O)cn1	29 nM	56 nM		81 µL/min/mg	
CC1(NS(=O)(=O)c2ccc3c(c2)c(=O)n(CC#N)c(=O)n3CC2CC2)CC1	270 nM	1100 nM	36 µL/min/mg	17 µL/min/mg	
C#CCn1c(=O)n(Cc2cc(C)no2)c(=O)c2cc(S(=O)(=O)NC3(C)CC3)ccc21	100 nM	76 nM		72 µL/min/mg	
CCn1c(=O)n(Cc2nnc(C)s2)c(=O)c2cc(S(=O)(=O)NC3(C)CC3)ccc21	240 nM	120 nM	30 µL/min/mg	17 µL/min/mg	
Cc1cc(Cn2c(=O)c3cc(S(=O)(=O)NC4(C)CC4)ccc3n(Cc3cc(C)nn3C)c2=O)on1	38 nM	120 nM		37 µL/min/mg	
Cc1cc(Cn2c(=O)n(CC#N)c(=O)c3cc(S(=O)(=O)NC4(C)CC4)ccc32)n(C)n1	280 nM	560 nM		20 µL/min/mg	
